Data published in ChEMBL document CHEMBL5724801, “EUbOPEN Chemogenomics Library - Multiplex” (2024).
Several values for one entry are separate records, joined by “and”; a condition that tells them apart may be missing. Equal values may be shown once.

Tested on: U2OS
Assay: Multiplex assay against U2OS
Assay type: toxicity, cell-based
Conditions: human
Procedure, shortened: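 Live cells were stained at seeding with Hoechst33342, BioTracker Green Microtubule Cytoskeleton Dye, MitoTracker Red and Annexin V Alexa Fluor 680. Following compound addition, they were imaged on a CQ1 microscope at 37°C and 5% CO2 and gated by CellPathfinder machine learning into Hoechst high-intensity objects or normal cells, with normal cells split into healthy, pyknosed or fragmented nuclei and pyknosed cells into mitotic or apoptotic. Tubulin, mitochondrial-mass and membrane-permeability phenotypes are per cents of healthy-nucleus cells.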

[1] = 12 h, 1 µM, compound concentration 1 uM
[2] = 12 h, 10 µM, compound concentration 10 uM
[3] = 24 h, 1 µM, compound concentration 1 uM
[4] = 24 h, 10 µM, compound concentration 10 uM
[5] = 48 h, 1 µM, compound concentration 1 uM
[6] = 48 h, 10 µM, compound concentration 10 uM

SMILES: Cc1nn(C)c2nc(NNC(=O)Nc3cc(Cl)nc(Cl)c3)cc(C(C)C)c12
- Population Apoptotic (%) [1]: 76% and 72%
- Population Fragmented Nuclei (%) [1]: 23% and 14%
- Population Healthy Nuclei (%) [1]: 66% and 76%
- Population Hoechst High Intensity Objects (%) [1]: 1% and 2%
- Population Membrane Permeable-Phenotype (%) [1]: 5% and 10%
- Population Mitochondria Different-Phenotype (%) [1]: 3% and 7%
- Population Mitotic Cells (%) [1]: 24% and 27%
- Population Normal (%) [1]: 98% and 97%
- Population Pyknosed Nuclei (%) [1]: 9% and 8%
- Population Tubulin-Different-Phenotype (%) [1]: 2% and 7%
- Total Cell Count [1]: 268 and 131
- Population Apoptotic (%) [2]: 77% and 47%
- Population Fragmented Nuclei (%) [2]: 21% and 15%
- Population Healthy Nuclei (%) [2]: 56% and 63%
- Population Hoechst High Intensity Objects (%) [2]: 7% and 4%
- Population Membrane Permeable-Phenotype (%) [2]: 75% and 57%
- Population Mitochondria Different-Phenotype (%) [2]: 46% and 63%
- Population Mitotic Cells (%) [2]: 22% and 52%
- Population Normal (%) [2]: 92% and 95%
- Population Pyknosed Nuclei (%) [2]: 21%
- Population Tubulin-Different-Phenotype (%) [2]: 80% and 77%
- Total Cell Count [2]: 222 and 104
- Population Apoptotic (%) [3]: 80% and 93%
- Population Fragmented Nuclei (%) [3]: 20% and 17%
- Population Healthy Nuclei (%) [3]: 71% and 73%
- Population Hoechst High Intensity Objects (%) [3]: 0% and 2%
- Population Membrane Permeable-Phenotype (%) [3]: 4% and 9%
- Population Mitochondria Different-Phenotype (%) [3]: 2% and 4%
- Population Normal (%) [3]: 99% and 97%
- Population Pyknosed Nuclei (%) [3]: 8% and 9%
- Population Tubulin-Different-Phenotype (%) [3]: 1% and 4%
- Total Cell Count [3]: 328 and 168
- Population Apoptotic (%) [4]: 78% and 69%
- Population Fragmented Nuclei (%) [4]: 19% and 16%
- Population Healthy Nuclei (%) [4]: 49% and 61%
- Population Hoechst High Intensity Objects (%) [4]: 5% and 2%
- Population Membrane Permeable-Phenotype (%) [4]: 69% and 42%
- Population Mitochondria Different-Phenotype (%) [4]: 58% and 51%
- Population Mitotic Cells (%) [4]: 21% and 30%
- Population Normal (%) [4]: 94% and 97%
- Population Pyknosed Nuclei (%) [4]: 31% and 21%
- Population Tubulin-Different-Phenotype (%) [4]: 77% and 57%
- Total Cell Count [4]: 218 and 110
- Population Apoptotic (%) [5]: 88% and 86%
- Population Fragmented Nuclei (%) [5]: 17% and 21%
- Population Healthy Nuclei (%) [5]: 75% and 65%
- Population Hoechst High Intensity Objects (%) [5]: 2% and 1%
- Population Membrane Permeable-Phenotype (%) [5]: 4% and 8%
- Population Mitochondria Different-Phenotype (%) [5]: 3% and 4%
- Population Mitotic Cells (%) [5]: 11% and 13%
- Population Normal (%) [5]: 97% and 98%
- Population Pyknosed Nuclei (%) [5]: 7% and 12%
- Population Tubulin-Different-Phenotype (%) [5]: 2% and 5%
- Total Cell Count [5]: 504 and 247
- Population Apoptotic (%) [6]: 83% and 80%
- Population Fragmented Nuclei (%) [6]: 24%
- Population Healthy Nuclei (%) [6]: 43% and 48%
- Population Hoechst High Intensity Objects (%) [6]: 9% and 6%
- Population Membrane Permeable-Phenotype (%) [6]: 51%
- Population Mitochondria Different-Phenotype (%) [6]: 46% and 63%
- Population Mitotic Cells (%) [6]: 16% and 20%
- Population Normal (%) [6]: 90% and 93%
- Population Pyknosed Nuclei (%) [6]: 32% and 27%
- Population Tubulin-Different-Phenotype (%) [6]: 49% and 57%
- Total Cell Count [6]: 244 and 115
